{"source": "ChEMBL document CHEMBL4266027", "about": "“Cyanobufalins: Cardioactive Toxins from Cyanobacterial Blooms” (J Nat Prod, 2018)", "key": {"[1]": {"system": "MDA-MB-468", "test": "Cytotoxicity against human MDA-MB-468 cells assessed as decrease in cell viability after 72 hrs by MTS assay", "assay_type": "functional, cell-based", "settings": "MDA-MB-468, 72 h", "how_it_was_run": "(§1)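 Cell proliferation assay using the MTS reagent. Compounds were tested as a dilution series, and EC50 values were derived from the concentration–response data.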"}, "[2]": {"system": "BXPC-3", "test": "Cytotoxicity against human BxPC3 cells assessed as decrease in cell viability after 72 hrs by MTS assay", "assay_type": "functional, cell-based", "settings": "BXPC-3, 72 h", "how_it_was_run": "as §1"}, "[3]": {"system": "THP-1", "test": "Cytotoxicity against human THP1 cells assessed as decrease in cell viability after 72 hrs by MTS assay", "assay_type": "functional, cell-based", "settings": "THP-1, 72 h", "how_it_was_run": "as §1"}, "[4]": {"system": "SK-OV-3", "test": "Cytotoxicity against human SKOV3 cells assessed as decrease in cell viability after 72 hrs by MTS assay", "assay_type": "functional, cell-based", "settings": "SK-OV-3, 72 h", "how_it_was_run": "as §1"}, "[5]": {"system": "NCI-N87", "test": "Cytotoxicity against human NCI-N87 cells assessed as decrease in cell viability after 72 hrs by MTS assay", "assay_type": "functional, cell-based", "settings": "NCI-N87, 72 h", "how_it_was_run": "as §1"}, "[6]": {"system": "MRC5", "test": "Cytotoxicity against human MRC5 cells assessed as decrease in cell viability after 72 hrs by MTS assay", "assay_type": "cell-based", "settings": "MRC5, 72 h", "how_it_was_run": "as §1"}, "[7]": {"test": "Cytotoxicity against human LOX cells assessed as decrease in cell viability after 72 hrs by MTS assay", "assay_type": "functional, cell-based", "how_it_was_run": "as §1"}, "[8]": {"system": "DU-145", "test": "Cytotoxicity against human DU145 cells assessed as decrease in cell viability after 72 hrs by MTS assay", "assay_type": "functional, cell-based", "settings": "DU-145, 72 h", "how_it_was_run": "as §1"}, "[9]": {"system": "MES-SA", "test": "Cytotoxicity against human MESSA cells assessed as decrease in cell viability after 72 hrs by MTS assay", "assay_type": "functional, cell-based", "how_it_was_run": "as §1"}, "[10]": {"system": "HUVEC", "test": "Cytotoxicity against human HUVEC cells assessed as decrease in cell viability after 72 hrs by MTS assay", "assay_type": "cell-based", "how_it_was_run": "as §1"}, "[11]": {"system": "MES-SA/Dx5", "test": "Cytotoxicity against human MES-SA/Dx5 cells assessed as decrease in cell viability after 72 hrs by MTS assay", "assay_type": "functional, cell-based", "settings": "MES-SA/Dx5, 72 h", "how_it_was_run": "as §1"}, "[12]": {"system": "MCF7", "test": "Cytotoxicity against human MCF7 cells assessed as decrease in cell viability after 72 hrs by MTS assay", "assay_type": "functional, cell-based", "settings": "MCF7, 72 h", "how_it_was_run": "as §1"}, "[13]": {"system": "HepG2", "test": "Cytotoxicity against human HepG2 cells assessed as decrease in cell viability after 72 hrs by MTS assay", "assay_type": "functional, cell-based", "settings": "HepG2, 72 h", "how_it_was_run": "as §1"}, "[14]": {"system": "U-87 MG", "test": "Cytotoxicity against human U87MG cells assessed as decrease in cell viability after 72 hrs by MTS assay", "assay_type": "functional, cell-based, U-87MG ATCC", "how_it_was_run": "as §1"}, "[15]": {"system": "HCT-116", "test": "Cytotoxicity against human HCT116 cells assessed as decrease in cell viability after 72 hrs by MTS assay", "assay_type": "functional, cell-based", "settings": "HCT-116, 72 h", "how_it_was_run": "as §1"}, "[16]": {"system": "HT-1080", "test": "Cytotoxicity against human HT1080 cells assessed as decrease in cell viability after 72 hrs by MTS assay", "assay_type": "functional, cell-based", "settings": "HT-1080, 72 h", "how_it_was_run": "as §1"}, "[17]": {"system": "Daudi", "test": "Cytotoxicity against human Daudi cells assessed as decrease in cell viability after 72 hrs by MTS assay", "assay_type": "functional, cell-based", "how_it_was_run": "as §1"}, "[18]": {"system": "PANC-1", "test": "Cytotoxicity against human PANC1 cells assessed as decrease in cell viability after 72 hrs by MTS assay", "assay_type": "functional, cell-based", "settings": "PANC-1, 72 h", "how_it_was_run": "as §1"}, "[19]": {"system": "786-0", "test": "Cytotoxicity against human 786-O cells assessed as decrease in cell viability after 72 hrs by MTS assay", "assay_type": "functional, cell-based", "settings": "786-0, 72 h", "how_it_was_run": "as §1"}, "[20]": {"system": "A549", "test": "Cytotoxicity against human A549 cells assessed as decrease in cell viability after 72 hrs by MTS assay", "assay_type": "functional, cell-based", "settings": "A549, 72 h", "how_it_was_run": "as §1"}, "[21]": {"system": "NCI-H1975", "test": "Cytotoxicity against human NCI-H1975 cells assessed as decrease in cell viability after 72 hrs by MTS assay", "assay_type": "functional, cell-based", "settings": "NCI-H1975, 72 h", "how_it_was_run": "as §1"}, "[22]": {"system": "LoVo", "test": "Cytotoxicity against human LoVo cells assessed as decrease in cell viability after 72 hrs by MTS assay", "assay_type": "functional, cell-based", "how_it_was_run": "as §1"}, "[23]": {"system": "MV4-11", "test": "Cytotoxicity against human MV411 cells assessed as decrease in cell viability after 72 hrs by MTS assay", "assay_type": "functional, cell-based", "settings": "MV4-11, 72 h", "how_it_was_run": "as §1"}, "[24]": {"system": "HeLa", "test": "Cytotoxicity against human HeLa cells assessed as decrease in cell viability after 72 hrs by MTS assay", "assay_type": "functional, cell-based", "how_it_was_run": "as §1"}, "[25]": {"system": "H22", "test": "Cytotoxicity against mouse H22 cells assessed as decrease in cell viability after 72 hrs by MTS assay", "assay_type": "functional, cell-based", "settings": "H22, 72 h", "how_it_was_run": "as §1"}, "[26]": {"system": "CCRF S-180", "test": "Cytotoxicity against mouse S180 cells assessed as decrease in cell viability after 72 hrs by MTS assay", "assay_type": "functional, cell-based", "settings": "CCRF S-180, 72 h", "how_it_was_run": "as §1"}, "[27]": {"system": "BT-474", "test": "Cytotoxicity against human BT474 cells assessed as decrease in cell viability after 72 hrs by MTS assay", "assay_type": "functional, cell-based", "settings": "BT-474, 72 h", "how_it_was_run": "as §1"}}}
{"smiles": "CC1(C)[C@@H](OC(N)=O)[C@H]2O[C@H]2[C@]2(C=O)[C@H]3CC[C@]4(C)[C@@H](c5ccc(=O)oc5)[C@@H](Cl)C[C@]4(O)C3=CC[C@@H]12", "values": [{"measurement": "EC50", "setting": "[1]", "result": 8.4, "unit": "nM"}, {"measurement": "EC50", "setting": "[2]", "result": 5.5, "unit": "nM"}, {"measurement": "EC50", "setting": "[3]", "result": 4.1, "unit": "nM"}, {"measurement": "EC50", "setting": "[4]", "result": 6.1, "unit": "nM"}, {"measurement": "EC50", "setting": "[5]", "result": 6.3, "unit": "nM"}, {"measurement": "EC50", "setting": "[6]", "result": 2.7, "unit": "nM"}, {"measurement": "EC50", "setting": "[7]", "result": 3.2, "unit": "nM"}, {"measurement": "EC50", "setting": "[8]", "result": 7.2, "unit": "nM"}, {"measurement": "EC50", "setting": "[9]", "result": 7.4, "unit": "nM"}, {"measurement": "EC50", "setting": "[10]", "result": 7.7, "unit": "nM"}, {"measurement": "EC50", "setting": "[11]", "result": 5.7, "unit": "nM"}, {"measurement": "EC50", "setting": "[12]", "result": 15, "unit": "nM"}, {"measurement": "EC50", "setting": "[13]", "result": 3.2, "unit": "nM"}, {"measurement": "EC50", "setting": "[14]", "result": 6.4, "unit": "nM"}, {"measurement": "EC50", "setting": "[15]", "result": 5.9, "unit": "nM"}, {"measurement": "EC50", "setting": "[16]", "result": 5.4, "unit": "nM"}, {"measurement": "EC50", "setting": "[17]", "result": 2.8, "unit": "nM"}, {"measurement": "EC50", "setting": "[18]", "result": 2.4, "unit": "nM"}, {"measurement": "EC50", "setting": "[19]", "result": 2.6, "unit": "nM"}, {"measurement": "EC50", "setting": "[20]", "result": 3.8, "unit": "nM"}, {"measurement": "EC50", "setting": "[21]", "result": 4.9, "unit": "nM"}, {"measurement": "EC50", "setting": "[22]", "result": 6, "unit": "nM"}, {"measurement": "EC50", "setting": "[23]", "result": 6.4, "unit": "nM"}, {"measurement": "EC50", "setting": "[24]", "result": 5.1, "unit": "nM"}, {"measurement": "EC50", "setting": "[25]", "result": 2400, "unit": "nM"}, {"measurement": "EC50", "setting": "[26]", "result": "> 20000", "unit": "nM"}, {"measurement": "EC50", "setting": "[27]", "result": 3.9, "unit": "nM"}]}
